Compound activity: PubChem BioAssay, The Scripps Research Institute Molecular Screening Center
Most compounds without a hit are left out; they make up all but 2.4% or so of the library.
MOR-DOR inv ag – inverse agonist of human OPRM1-OPRD1 heterodimerization. P35372+P41143. cell-based MOR-DOR heterodimer luminescence, inverse agonism. inhibition, % at 9.3 µM. hit rate 0.21% among 340,000; in the data active = inhibition above about 22%, passing the limit was not always enough;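 note: 0% = cells with DMSO and 100% = wells without cells with DMSO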
HTR5A ag – activates human HTR5A in OPRM1-OPRD1 agonist counter-screen. HTR5A agonist assay, luminescence, cell-based. hit rate 0.61% among 340,000. AID 504692. activation, % at 9.3 µM; in the data active = activation mostly above about 9.5%, no sharp cut-off; inactive = mostly below about 7.6%;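 note: 0% = cells with vehicle only and 100% = reference agonist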
Target sequence (P47898 whole entry, looked up): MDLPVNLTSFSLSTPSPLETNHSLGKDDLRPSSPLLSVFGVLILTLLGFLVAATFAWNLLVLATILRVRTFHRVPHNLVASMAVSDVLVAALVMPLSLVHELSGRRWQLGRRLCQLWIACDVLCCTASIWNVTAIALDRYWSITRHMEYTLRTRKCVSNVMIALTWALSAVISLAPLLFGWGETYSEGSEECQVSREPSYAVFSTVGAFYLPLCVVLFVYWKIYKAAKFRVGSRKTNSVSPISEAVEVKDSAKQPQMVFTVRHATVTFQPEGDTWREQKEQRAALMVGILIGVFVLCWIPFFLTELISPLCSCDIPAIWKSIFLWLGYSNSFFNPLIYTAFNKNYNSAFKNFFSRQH
MC4R antagonist – antagonists of human melanocortin 4 receptor (MC4R). AID 540295. inhibition, % at 6.5 µM. hit rate 0.48% among 360,000. MC4R-expressing cells, MTII-stimulated cAMP, LANCE TR-FRET;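 active = inhibition above its plate's cutoff, the mean of tested wells on that plate plus 3 SD, cut at about 29% in these data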;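 note: 0% = Melanotan II alone and 100% = Melanotan II plus saturating MCL0020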
Target sequence (P32245 whole entry, looked up): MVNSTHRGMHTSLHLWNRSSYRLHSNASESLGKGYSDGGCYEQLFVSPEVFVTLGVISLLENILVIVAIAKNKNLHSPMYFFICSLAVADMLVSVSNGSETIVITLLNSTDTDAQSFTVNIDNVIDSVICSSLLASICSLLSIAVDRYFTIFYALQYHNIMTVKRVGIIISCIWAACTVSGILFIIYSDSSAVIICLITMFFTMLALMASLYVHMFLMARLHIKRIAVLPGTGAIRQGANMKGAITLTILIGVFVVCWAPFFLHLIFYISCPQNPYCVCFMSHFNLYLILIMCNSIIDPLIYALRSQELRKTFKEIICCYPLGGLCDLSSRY
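System – human MC4R-expressing U2OS cells · Also added – Melanotan II · Dosing – one concentration, 6.5 µM nominal · Timing – 30-min compound, 1-h challenge, 1-h detection, room temperature · Measured by – Eu-cAMP/anti-cAMP TR-FRET, emission 671 nm · Replicates – singlicate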
OPRM1-OPRD1 ag – OPRM1-OPRD1 heterodimerization agonism; cells, luminescence; activation, % at 9.3 µM; hit rate 0.3% among 340,000;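 note: 0% = vehicle-treated cells and 100% = reference agonist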
MC4R ag barr – human MC4R agonism via beta-arrestin | activation, % at 8.9 µM | AID 540308 | U2OS MC4R beta-arrestin complementation, luminescence; percent of melanotan II response, DMSO zero | hit rate 0.98% among 360,000 | P32245;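 active = activation above a per-plate cutoff, the mean activation of sample wells on that plate plus 3 SD, cut at about 8% in these data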
HTR5A inv ag – inverse agonist of human HTR5A in OPRM1-OPRD1 counter-screen; P47898; HTR5A cell line, luminescence, inverse agonism; inhibition, % at 9.3 µM; hit rate 0.083% among 340,000; in the data active = inhibition mostly above about 23%, no sharp cut-off; inactive = mostly below about 18%;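 note: 0% = cells with DMSO and 100% = no-cell wells with DMSO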
MOR-DOR ag conf – OPRM1-OPRD1 heterodimer agonism, confirmation. shares compounds with OPRM1-OPRD1 ag. cells, MOR-DOR heterodimerization, luminescence complementation. activation, % at 9.3 µM. hit rate 45% among 830;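 note: 0% = vehicle-treated cells and 100% = reference agonist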
HTR5A ag counter – HTR5A agonism, opioid heterodimer counter-screen; activation, % at 9.3 µM; hit rate 8% among 830; HTR5A agonist counterscreen, cell luminescence; shares compounds with OPRM1-OPRD1 ag; AID 504905; in the data active = activation above about 17%;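 note: 0% = vehicle-treated cells and 100% = reference agonist response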
* marks the source's active call; other numbers are inactive results. Cut-off read from the data, not from the text of the source, unless noted: active = activation above about 18%; inactive = the rest.

What do the screens show for `Cc1cccc(OCC(O)Cn2c(=N)n(Cc3ccccc3)c3ccccc32)c1` (stereo not drawn)?
MOR-DOR inv ag: -18.6; HTR5A ag: 2.9; MC4R antagonist: 10.1; OPRM1-OPRD1 ag: 3.7; MC4R ag barr: -1.1; HTR5A inv ag: -23.1

What do the screens show for `COc1ccc2nc3cc(Cl)ccc3c(Nc3cc(C(C)C)c(O)cc3C)c2c1`?
MOR-DOR inv ag: -110.3; HTR5A ag: 2.2; MC4R antagonist: 5.9; OPRM1-OPRD1 ag: 19.9*; MC4R ag barr: 4.8; HTR5A inv ag: -8.5; MOR-DOR ag conf: 14.8; HTR5A ag counter: 3.2

What do the screens show for `Cc1cccc(-n2nc(C(=O)c3ccco3)cc(-c3nc4ccccc4[nH]3)c2=N)c1`?
MOR-DOR inv ag: -221.5; HTR5A ag: -1.0; MC4R antagonist: -15.6; OPRM1-OPRD1 ag: 31.1*; MC4R ag barr: -1.5; HTR5A inv ag: 2.7; MOR-DOR ag conf: 0.8; HTR5A ag counter: 0.2

Results for CN(C)CCCN(C(=O)c1ccc(S(=O)(=O)N2CCc3ccccc3C2)cc1)c1nc2ccc(F)cc2s1 ?
MOR-DOR inv ag: inactive; HTR5A ag: 8.0; MC4R antagonist: 5.8; OPRM1-OPRD1 ag: 654.6*; MC4R ag barr: 17.1*; HTR5A inv ag: -29.4; MOR-DOR ag conf: active; HTR5A ag counter: 15.9

What do the screens show for `CC1CCN(Cc2c(C(=O)N/N=C/c3cc(Cl)ccc3O)nnn2-c2nonc2N)CC1`?
MOR-DOR inv ag: -26.2; HTR5A ag: 0.1; MC4R antagonist: 4.8; OPRM1-OPRD1 ag: 4.7; MC4R ag barr: 3.3; HTR5A inv ag: -0.2

Results for COc1ccccc1/C=N/NC(=O)Cn1cnc([N+](=O)[O-])n1 ?
MOR-DOR inv ag: 2.0; HTR5A ag: -3.0; MC4R antagonist: 14.9; OPRM1-OPRD1 ag: -0.4; MC4R ag barr: -2.3; HTR5A inv ag: 14.1

What do the screens show for `O=C(NC(=S)NCc1ccccc1)c1cccc([N+](=O)[O-])c1`?
MOR-DOR inv ag: -8.5; HTR5A ag: -3.0; MC4R antagonist: 8.0; OPRM1-OPRD1 ag: 1.7; MC4R ag barr: -1.0; HTR5A inv ag: -5.3

What do the screens show for `O=C(O)c1ccccc1C(=O)Nc1ccc(S(=O)(=O)NC2CCCCC2)cc1`?
MOR-DOR inv ag: 2.4; HTR5A ag: 1.2; MC4R antagonist: 11.0; OPRM1-OPRD1 ag: -0.5; MC4R ag barr: -1.7; HTR5A inv ag: -13.7

Results for CC(=O)Nc1ccc(NC(=O)c2ccc(-c3ccnn3C)c3ccoc23)cc1 ?
MC4R antagonist: -6.1; MC4R ag barr: -1.1

What do the screens show for `CCSC1=NCCN1C(=O)c1ccc(S(=O)(=O)N(C)C)cc1`?
MOR-DOR inv ag: -4.3; HTR5A ag: -1.8; MC4R antagonist: 5.2; OPRM1-OPRD1 ag: 0.8; MC4R ag barr: 0.2; HTR5A inv ag: 4.8

How did O=C(Nc1cc(Cl)cc(Cl)c1)c1ccc(Cn2c(=O)[nH]c3ccsc3c2=O)cc1 do in these assays?
MOR-DOR inv ag: -134.4; HTR5A ag: -3.3; MC4R antagonist: 6.9; OPRM1-OPRD1 ag: 24.5*; MC4R ag barr: 20.4*; HTR5A inv ag: -11.3; MOR-DOR ag conf: 0.3; HTR5A ag counter: 0.0

How did COc1ccc(NC(=O)c2cc3ccccc3o2)cc1S(=O)(=O)N1CCCCC1 do in these assays?
MOR-DOR inv ag: -105.7; HTR5A ag: 4.0; MC4R antagonist: 12.4; OPRM1-OPRD1 ag: 21.1*; MC4R ag barr: 2.9; HTR5A inv ag: -15.4; MOR-DOR ag conf: 1.9; HTR5A ag counter: 0.5

What do the screens show for `CC(NCCC1(Cc2ccccc2Cl)CCOC(C)(C)C1)c1cccs1` (stereo not drawn)?
MOR-DOR inv ag: -226.8; HTR5A ag: -2.5; MC4R antagonist: 14.4; OPRM1-OPRD1 ag: 44.7*; MC4R ag barr: -0.3; HTR5A inv ag: -12.6; MOR-DOR ag conf: 6.1; HTR5A ag counter: 2.4

How did O/N=C\c1cccn1-c1ccc(Br)cc1 do in these assays?
MOR-DOR inv ag: 15.0; HTR5A ag: 3.8; MC4R antagonist: -6.0; OPRM1-OPRD1 ag: -3.0; MC4R ag barr: 2.3; HTR5A inv ag: -8.4

Results for CN(C)C(CNC(=O)C1CCN(C(=O)/C=C/c2ccccc2)CC1)c1ccccc1 (stereo not drawn) ?
MOR-DOR inv ag: -164.7; HTR5A ag: -0.4; MC4R antagonist: 12.4; OPRM1-OPRD1 ag: 20.0*; MC4R ag barr: 1.7; HTR5A inv ag: 14.5; MOR-DOR ag conf: 17.7; HTR5A ag counter: 1.6

Results for CCCCNC(=S)NNC(=O)c1cc(C2CC2)nc2ccccc12 ?
MOR-DOR inv ag: 11.6; HTR5A ag: 1.0; MC4R antagonist: 7.0; OPRM1-OPRD1 ag: -2.2; MC4R ag barr: -2.3; HTR5A inv ag: -3.5

What do the screens show for `Cc1c(C(=O)NCC(c2ccco2)N(C)C)oc2c(Cl)cccc12` (stereo not drawn)?
MOR-DOR inv ag: -171.2; HTR5A ag: 0.5; MC4R antagonist: -5.6; OPRM1-OPRD1 ag: 31.7*; MC4R ag barr: -2.1; HTR5A inv ag: -24.0; MOR-DOR ag conf: 20.0*; HTR5A ag counter: 30.1*

How did CC(C)OCCCN1CC(=O)N2C(c3ccccc3)c3[nH]c4ccccc4c3C[C@H]2C1=O (stereo partly drawn) do in these assays?
MOR-DOR inv ag: 13.8; HTR5A ag: 4.0; MC4R antagonist: 10.7; OPRM1-OPRD1 ag: -3.0; MC4R ag barr: -1.5; HTR5A inv ag: -14.0

Results for Cc1cc(NC(=O)CN2CCc3ccccc3C2)nc2c1c(=O)oc1ccccc12 ?
MOR-DOR inv ag: inactive; HTR5A ag: -3.1; MC4R antagonist: -2.5; OPRM1-OPRD1 ag: 517.6*; MC4R ag barr: 0.0; HTR5A inv ag: 8.0; MOR-DOR ag conf: -4.0; HTR5A ag counter: 5.0

How did CCOC(=O)c1sc(NC(=O)CCN2CCC(C)CC2)c(C(=O)OCC)c1C do in these assays?
MOR-DOR inv ag: 14.5; HTR5A ag: -2.4; MC4R antagonist: 18.9; OPRM1-OPRD1 ag: -3.1; MC4R ag barr: -0.9; HTR5A inv ag: 6.6

How did CCCCC(=O)N1C(C)CCC1C (stereo not drawn) do in these assays?
MC4R antagonist: 12.2; MC4R ag barr: 0.5

Results for COCCN(C(=O)C1CC(=O)N(Cc2ccccc2)C1)c1nc(-c2ccc([N+](=O)[O-])cc2)cs1 (stereo not drawn) ?
MOR-DOR inv ag: inactive; HTR5A ag: -4.5; MC4R antagonist: 3.7; OPRM1-OPRD1 ag: 127.5*; MC4R ag barr: -1.9; HTR5A inv ag: 15.3; MOR-DOR ag conf: 154.0*; HTR5A ag counter: 0.9
